*1 amine or outer side, *2 acyl side, *3 side chain or, on linkers, in order; H or OH if unused. Where a SMILES comes first, the peptide text is derived from it. Side-chain parts run from the residue outwards. [ ]: non-standard residue; d: D form. The star is where a group is joined. X2 = O=C([C@@H]1Cc2c([nH]c3ccccc23)CN1CCN[*:1])[*:2]; X8 = O=C(CN(CCN[*:1])Cc1ccc([N+](=O)[O-])cc1)[*:2]; N(2-Aminoethyl)Gly = O=C(CN(CCN[*:3])[*:1])[*:2]; X7 = O=C(CN(CCN[*:1])CCc1c[nH]c2ccccc12)[*:2]; X4 = O=C([C@@H]1Cc2ccccc2CN1CCN[*:1])[*:2]; X9 = O=C(CN(CCN[*:1])Cc1ccnc2ccccc12)[*:2]; X6 = O=C(CN(CCN[*:1])CCc1ccccc1)[*:2]; X3 = O=C(CN(CCN[*:1])Cc1ccccc1)[*:2]; X1 = O=C(Cc1c[nH]c2ccccc12)*; 3Amb = NCc1cccc(C(=O)O)c1; PhAc = O=C(Cc1ccccc1)*; βAla = NCCC(=O)O
Columns and labels:
T-cell [1] = experiment: Stimulation of INFgamma production in M199.2.7 T cells at 10 uM by flow cytometry; format: functional, Homo sapiens
How it was run: (§1)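 Melan-A/MART-1-specific CD8 clones. T2 cells are pulsed 1 h at 37 °C with 10 µM compound and washed. 2 × 10^5 of them are co-cultured with 10^5 clone cells in RPMI-1640/10% FCS with brefeldin A (10 µg/mL) for 6 h at 37 °C. Cells are fixed in 4% PFA, then saponin-permeabilized and stained with PE anti-IFN-γ (5 µg/mL, 30 min). Flow cytometry on 10^4 events gives the % IFN-γ+ cells and the MFI.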

T-cell [2] = experiment: Stimulation of INFgamma production in M199.3.2 T cells at 10 uM by flow cytometry; format: functional, Homo sapiens; how it was run: as §1
[3] = Stimulation of INFgamma production in MEL1.37 T cells at 10 uM by flow cytometry; format: functional, Homo sapiens; how it was run: as §1
Homo sapiens = species on record: Homo sapiens; experiment: Binding affinity to HLA-A2 in TAP-deficient HLA-A2+T2 cells assessed as fluorescence intensity relative to ELA
How it was run: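 T2 cells (TAP-deficient, HLA-A2+) loaded overnight at 37 °C in serum-free RPMI-1640 with 100 µM compound plus human β2-microglobulin (100 ng/mL). Washed, stained with HLA-A2 mAb HB54 or isotype control (30 min, 4 °C), then PE anti-mouse IgG (30 min); flow cytometry. RFI = specific MFI / control MFI. Value reported as […].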

T-cell [4] = experiment: Stimulation of INFgamma production in M17.29 ELA1 T cells at 10 uM by flow cytometry; format: functional, Homo sapiens; how it was run: as §1
T-cell [5] = experiment: Stimulation of INFgamma production in CDM41 ELA1 T cells at 10 uM by flow cytometry; format: functional, Homo sapiens; how it was run: as §1
T-cell [6] = experiment: Stimulation of INFgamma production in 10C10 T cells at 10 uM by flow cytometry; format: functional, Homo sapiens; how it was run: as §1
T-cell [7] = experiment: Stimulation of INFgamma production in M77.84 T cells at 10 uM by flow cytometry; format: functional, Homo sapiens; how it was run: as §1
T-cell [8] = experiment: Stimulation of INFgamma production in MEL1.38 T cells at 10 uM by flow cytometry; format: functional, Homo sapiens
T-cell [9] = experiment: Stimulation of INFgamma production in CDM41 T cells at 10 uM by flow cytometry; format: functional, Homo sapiens; how it was run: as §1
T-cell [10] = experiment: Stimulation of INFgamma production in M17.29 T cells at 10 uM by flow cytometry; format: functional, Homo sapiens; how it was run: as §1

| Compound | Activity (T-cell [1]) [%] | Activity [3] [%] | Ratio (Homo sapiens) | Activity (T-cell [7]) [%] | also measured |
| --- | --- | --- | --- | --- | --- |
| CC[C@H](C)[C@H](NC(=O)CNC(=O)CN(CCNC(=O)[C@H](C)NC(=O)[C@H](CC(C)C)NC(=O)[C@@H](N)CCC(=O)O)Cc1ccc([N+](=O)[O-])cc1)C(=O)N[C@@H](CC(C)C)C(=O)N[C@H](C(=O)N[C@H](C(=O)O)C(C)C)[C@@H](C)O | 0 | 0 | 0.85 | 0 | Activity (T-cell [2]): 0%; Activity (T-cell [4]): 0%; Activity (T-cell [5]): 64%; Activity (T-cell [6]): 0% |
| CC[C@H](C)[C@H](NC(=O)CNC(=O)[C@H](Cc1ccccc1)NC(=O)CNC(=O)[C@H](C)NC(=O)[C@H](CC(C)C)NC(=O)[C@@H](N)CCC(=O)O)C(=O)N[C@@H](CC(C)C)C(=O)N[C@H](C(=O)N[C@H](C(=O)O)C(C)C)[C@@H](C)O | 7 | 71 |  | 32 | Activity (T-cell [2]): 83%; Activity (T-cell [4]): 48%; Activity (T-cell [5]): 58% |
| CC(C)C[C@H](NC(=O)CCN)C(=O)N[C@@H](C)C(=O)NCCN1Cc2[nH]c3ccccc3c2C[C@H]1C(=O)NCc1cccc(C(=O)N[C@@H](CC(C)C)C(=O)N[C@H](C(=O)N[C@H](C(=O)O)C(C)C)[C@@H](C)O)c1 (H-[βAla]LA[X2][3Amb]LTV-OH) |  |  | 0.81 |  |  |
| CC[C@H](C)[C@H](NCCNC(=O)[C@H](Cc1c[nH]c2ccccc12)NCCNC(=O)[C@H](C)NC(=O)[C@H](CC(C)C)NC(=O)[C@@H](N)CCC(=O)O)C(=O)N[C@@H](CC(C)C)C(=O)N[C@H](C(=O)N[C@H](C(=O)O)C(C)C)[C@@H](C)O |  |  | 1.61 |  |  |
| CC(C)C[C@H](NC(=O)CCN)C(=O)N[C@@H](C)C(=O)NCCN(CCc1c[nH]c2ccccc12)CC(=O)NCc1cccc(C(=O)N[C@@H](CC(C)C)C(=O)N[C@H](C(=O)N[C@H](C(=O)O)C(C)C)[C@@H](C)O)c1 (H-[βAla]LA[X7][3Amb]LTV-OH) |  |  | 0.86 |  |  |
| CC[C@H](C)[C@H](NC(=O)CNC(=O)[C@H](Cc1ccc(O)cc1)NC(=O)CNC(=O)[C@H](C)NC(=O)[C@H](CC(C)C)NC(=O)[C@@H](N)CCC(=O)O)C(=O)N[C@@H](CC(C)C)C(=O)N[C@H](C(=O)N[C@H](C(=O)O)C(C)C)[C@@H](C)O | 0 | 84 |  | 4 | Activity (T-cell [2]): 78%; Activity (T-cell [4]): 32%; Activity (T-cell [5]): 63%; Activity (T-cell [6]): 0% |
| CC(C)C[C@H](NC(=O)CCN)C(=O)N[C@@H](C)C(=O)NCCN(CC(=O)NCc1cccc(C(=O)N[C@@H](CC(C)C)C(=O)N[C@H](C(=O)N[C@H](C(=O)O)C(C)C)[C@@H](C)O)c1)Cc1ccnc2ccccc12 (H-[βAla]LA[X9][3Amb]LTV-OH) |  |  | 1.31 |  |  |
| CC[C@H](C)[C@H](NC(=O)CNC(=O)CN(CCNC(=O)[C@H](C)NC(=O)[C@H](CC(C)C)NC(=O)CCN)Cc1ccccc1)C(=O)N[C@@H](CC(C)C)C(=O)N[C@H](C(=O)N[C@H](C(=O)O)C(C)C)[C@@H](C)O |  |  | 0.96 |  |  |
| CC(C)C[C@H](NC(=O)CCN)C(=O)N[C@@H](C)C(=O)NCCN(CC(=O)NCc1cccc(C(=O)N[C@@H](CC(C)C)C(=O)N[C@H](C(=O)N[C@H](C(=O)O)C(C)C)[C@@H](C)O)c1)C(=O)Cc1c[nH]c2ccccc12 (X1-[N(2-Aminoethyl)Gly]([Ala-Leu-βAla])[3Amb]LTV-OH) | 25 | 89 | 1.02 | 12 | Activity (T-cell [8]): 44%; Activity (T-cell [9]): 31%; Activity (T-cell [10]): 27%; Activity (T-cell [6]): 0% |
| CC(C)C[C@H](NC(=O)CCN)C(=O)N[C@@H](C)C(=O)NCCN(CCc1ccccc1)CC(=O)NCc1cccc(C(=O)N[C@@H](CC(C)C)C(=O)N[C@H](C(=O)N[C@H](C(=O)O)C(C)C)[C@@H](C)O)c1 (H-[βAla]LA[X6][3Amb]LTV-OH) |  |  | 0.25 |  |  |
| CC(C)C[C@H](NC(=O)CCN)C(=O)N[C@@H](C)C(=O)NCCN(CC(=O)NCc1cccc(C(=O)N[C@@H](CC(C)C)C(=O)N[C@H](C(=O)N[C@H](C(=O)O)C(C)C)[C@@H](C)O)c1)Cc1ccccc1 (H-[βAla]LA[X3][3Amb]LTV-OH) |  |  | 0.95 |  |  |
| CC(C)C[C@H](NC(=O)CCN)C(=O)N[C@@H](C)C(=O)NCCN1Cc2ccccc2C[C@H]1C(=O)NCc1cccc(C(=O)N[C@@H](CC(C)C)C(=O)N[C@H](C(=O)N[C@H](C(=O)O)C(C)C)[C@@H](C)O)c1 (H-[βAla]LA[X4][3Amb]LTV-OH) |  |  | 0.64 |  |  |
| CC(C)C[C@H](NC(=O)CCN)C(=O)N[C@@H](C)C(=O)NCCN(CC(=O)NCc1cccc(C(=O)N[C@@H](CC(C)C)C(=O)N[C@H](C(=O)N[C@H](C(=O)O)C(C)C)[C@@H](C)O)c1)C(=O)Cc1ccccc1 (PhAc-[N(2-Aminoethyl)Gly]([Ala-Leu-βAla])[3Amb]LTV-OH) |  |  | 0.54 |  |  |
| CC[C@H](C)[C@H](NC(=O)CNC(=O)CN(CCNC(=O)[C@H](C)NC(=O)[C@H](CC(C)C)NC(=O)[C@@H](N)CCC(=O)O)Cc1cccc2ccccc12)C(=O)N[C@@H](CC(C)C)C(=O)N[C@H](C(=O)N[C@H](C(=O)O)C(C)C)[C@@H](C)O |  |  | 0.7 |  |  |
| CC[C@H](C)[C@H](NC(=O)CNC(=O)[C@H](Cc1c[nH]c2ccccc12)NC(=O)CNC(=O)[C@H](C)NC(=O)[C@H](CC(C)C)NC(=O)[C@@H](N)CCC(=O)O)C(=O)N[C@@H](CC(C)C)C(=O)N[C@H](C(=O)N[C@H](C(=O)O)C(C)C)[C@@H](C)O | 15 | 81 |  | 90 | Activity (T-cell [2]): 54%; Activity (T-cell [4]): 55%; Activity (T-cell [5]): 47%; Activity (T-cell [6]): 0% |
| CC[C@H](C)[C@H](NC(=O)CNC(=O)CN(CCNC(=O)[C@H](C)NC(=O)[C@H](CC(C)C)NC(=O)[C@@H](N)CCC(=O)O)CC1CCCCC1)C(=O)N[C@@H](CC(C)C)C(=O)N[C@H](C(=O)N[C@H](C(=O)O)C(C)C)[C@@H](C)O |  |  | 0.86 |  |  |
| CC[C@H](C)[C@H](NCCNC(=O)[C@H](Cc1ccc(O)cc1)NCCNC(=O)[C@H](C)NC(=O)[C@H](CC(C)C)NC(=O)[C@@H](N)CCC(=O)O)C(=O)N[C@@H](CC(C)C)C(=O)N[C@H](C(=O)N[C@H](C(=O)O)C(C)C)[C@@H](C)O |  |  | 1.71 |  |  |
| CC(C)C[C@H](NC(=O)CCN)C(=O)N[C@@H](C)C(=O)NCCN(CC(=O)NCc1cccc(C(=O)N[C@@H](CC(C)C)C(=O)N[C@H](C(=O)N[C@H](C(=O)O)C(C)C)[C@@H](C)O)c1)Cc1ccc([N+](=O)[O-])cc1 (H-[βAla]LA[X8][3Amb]LTV-OH) |  |  | 0.86 |  |  |
| CC[C@H](C)[C@H](NC(=O)CNC(=O)CN(CCNC(=O)[C@H](C)NC(=O)[C@H](CC(C)C)NC(=O)[C@@H](N)CCC(=O)O)Cc1ccccc1)C(=O)N[C@@H](CC(C)C)C(=O)N[C@H](C(=O)N[C@H](C(=O)O)C(C)C)[C@@H](C)O |  |  | 0.9 |  |  |
| CC[C@H](C)[C@H](NC(=O)CNC(=O)CN(CCNC(=O)[C@H](C)NC(=O)[C@H](CC(C)C)NC(=O)[C@@H](N)CCC(=O)O)Cc1ccnc2ccccc12)C(=O)N[C@@H](CC(C)C)C(=O)N[C@H](C(=O)N[C@H](C(=O)O)C(C)C)[C@@H](C)O | 0 | 3 | 0.79 | 0 | Activity (T-cell [2]): 0%; Activity (T-cell [4]): 0%; Activity (T-cell [5]): 69%; Activity (T-cell [6]): 0% |
| CC[C@H](C)[C@H](NC(=O)CNC(=O)CN(CCNC(=O)[C@H](C)NC(=O)[C@H](CC(C)C)NC(=O)[C@@H](N)CCC(=O)O)Cc1ccc(O)cc1)C(=O)N[C@@H](CC(C)C)C(=O)N[C@H](C(=O)N[C@H](C(=O)O)C(C)C)[C@@H](C)O | 0 | 0 | 0.83 | 0 | Activity (T-cell [2]): 0%; Activity (T-cell [4]): 0%; Activity (T-cell [5]): 46%; Activity (T-cell [6]): 0% |

Reference: ChEMBL document CHEMBL1142968, “Synthetic anticancer vaccine candidates: rational design of antigenic peptide mimetics that activate tumor-specific T-cells” (2007)
